OX1R antag-1: OX1R (HCRTR1) antagonists, primary screen, fluorescence, CHO/OX1R cells, Fluo-8 calcium, orexin A | Fluo-8 calcium fluorescence | 330,000 tested, 0.43% active | inhibition, % at 5 µM | Orexin/Hypocretin receptor type 1 (Homo sapiens), O43613;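 active = inhibition above its plate's threshold, mean inhibition of all tested compounds on the plate plus 3 SD, cut at about 37% in these data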;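 also: 0% = orexin A challenge wells and 100% = SB-334867-A antagonist wells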
GPR7 antagonist: GPR7 receptor antagonists, primary screen, cell-based, fluorescence, single concentration; inhibition, % at 4.4 µM; GPR7-expressing cells, fluorescence antagonist assay; 290,000 tested, 1.1% active; Neuropeptides B/W receptor type 1 (Homo sapiens), P48145; in the data active = inhibition above about 16%, passing the limit was not always enough;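 also: cells stimulated with the agonist NPW; 0% = agonist with vehicle and 100% = vehicle without agonist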
Target sequence (P48145 whole entry, looked up): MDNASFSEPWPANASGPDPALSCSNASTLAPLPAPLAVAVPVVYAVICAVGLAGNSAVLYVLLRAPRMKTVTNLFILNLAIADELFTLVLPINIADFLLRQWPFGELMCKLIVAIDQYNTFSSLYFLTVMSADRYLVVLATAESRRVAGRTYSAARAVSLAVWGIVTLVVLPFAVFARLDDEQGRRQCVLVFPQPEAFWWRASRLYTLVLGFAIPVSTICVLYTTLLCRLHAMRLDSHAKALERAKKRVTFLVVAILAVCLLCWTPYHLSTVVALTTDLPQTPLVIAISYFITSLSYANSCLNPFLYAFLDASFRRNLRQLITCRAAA
TAAR1 antagonist: human TAAR1 antagonists, primary screen, Fluo-8 calcium fluorescence, CHO RD-HGA16 cells | Trace amine-associated receptor 1 (Homo sapiens), Q96RJ0 | antagonist | inhibition, % at 3 µM | 360,000 tested, 1.5% active;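 active = inhibition above a per-plate cutoff, the mean inhibition of test compounds on that plate plus 3 SD, cut at about 49% in these data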;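 also: 0% = DMSO plus EC80 beta-PEA response and 100% = DMSO alone without agonist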
Target sequence (Q96RJ0 whole entry, looked up): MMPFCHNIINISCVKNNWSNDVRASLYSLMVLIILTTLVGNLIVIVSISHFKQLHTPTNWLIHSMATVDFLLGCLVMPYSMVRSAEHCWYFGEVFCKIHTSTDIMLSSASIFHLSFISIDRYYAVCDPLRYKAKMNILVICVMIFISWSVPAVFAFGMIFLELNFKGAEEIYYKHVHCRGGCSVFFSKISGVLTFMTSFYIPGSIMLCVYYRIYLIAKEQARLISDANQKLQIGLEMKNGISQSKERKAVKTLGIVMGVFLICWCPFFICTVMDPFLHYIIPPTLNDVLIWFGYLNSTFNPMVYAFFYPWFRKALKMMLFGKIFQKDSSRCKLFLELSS
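Material: RD-HGA16 CHO cells with stable hTAAR1 and Gα16; Dosing: single nominal final test compound concentration of 3 µM; Schedule: seeding 17-24 h prior, 75-min 37 °C, 30-min RT dye loading; Detection: kinetic Fluo-8 calcium fluorescence measurement; Measure: % inhibition from peak post-agonist over basal fluorescence ratio; Benchmarks: vehicle and agonist controls.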
TAAR1 ag: human TAAR1 agonists, primary screen, Fluo-8 calcium fluorescence, CHO RD-HGA16 cells. vehicle wells 0%, saturating PEA agonist 100%. activation, % at 3 µM. 360,000 tested, 0.99% active. AID 624467, 2012;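 active = activation above the mean activation of all test compounds in the run plus 3 SD, cut at about 38% in these data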
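Test system: RD-HGA16 (CHO) cells co-expressing Gα16 and hTAAR1; dosing: one-point dosing at 3 µM (nominal); timing: 17-24 h seeding, 75 min 37 °C dye, 30 min RT; signal: kinetic Fluo-8 calcium fluorescence; read-out basis: % activation relative to PEA EC100 response; controls: DMSO and PEA EC100; replicates: n 1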
OX1R antag-2: antagonists of human orexin 1 receptor (OX1R); AID 485270, 2010; Orexin/Hypocretin receptor type 1 (Homo sapiens), O43613; OX1R-expressing cells, FRET antagonist read-out; 330,000 tested, 1.8% active; inhibition, % at 6.6 µM; in the data active = inhibition mostly above about 38%, no sharp cut-off; inactive = mostly below about 40%;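 also: 0% = agonist challenge alone and 100% = reference antagonist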
CHO parental Ca: ATP-evoked calcium signal inhibitors, parental CHO, primary screen, counter-screen for OX1R antagonist project, cell-based, fluorescence, Fluo-8 calcium dye; AID 463079, 2010; parental CHO-K1, ATP-induced calcium, Fluo-8 fluorescence; 330,000 tested, 0.63% active; inhibition, % at 5.6 µM;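 active = inhibition above that plate's mean sample inhibition plus 3 SD, cut at about 26% in these data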;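 also: 0% = ATP-challenged DMSO wells and 100% = DMSO wells without ATP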
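Material: Parental CHO cells | Reagent: ATP | Compound dosing: Single nominal dose of 5.6 µM per compound | Detection: Intracellular calcium via Fluo-8 no-wash fluorescent dye | Read-out: % inhibition of ATP-induced calcium mobilization | Benchmarks: Low control ATP plus DMSO, high control DMSO only | Replicates: Singlicate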
The depositor's hits bear a star; · = no result shown. In the library only some 4.6% were active in any assay of this set; here they are far more common.

SMILES | OX1R antag-1 | GPR7 antagonist | TAAR1 antagonist | TAAR1 ag | OX1R antag-2 | CHO parental Ca
CC(Sc1nnc(-c2cccs2)n1-c1ccccc1)C(=O)NCc1ccc2c(c1)OCO2 (centres undefined) | 9 | 9 | 10 | 2 | 57 | -17
O=C1c2cc(CO)cc(O)c2C(=O)c2c(O[C@@H]3OC(CO)[C@@H](O)[C@@H](O)[C@@H]3O)cccc21 (some centres undefined) | -10 | · | -11 | 2 | 73* | -6
CSCCC(NC(=O)c1ccc([N+](=O)[O-])cc1Cl)C(=O)OCC(=O)NC1CCCC(C)C1C (centres undefined) | -10 | 3 | 13 | 6 | 17 | -22
O=C(CN1CCN(c2ccccc2O)CC1)Nc1ccccc1C(=O)NCCc1ccccc1 | -10 | · | 61* | 18 | 19 | -15
Cc1c(NC(=O)c2ccc([N+](=O)[O-])o2)cccc1-c1nc2ncccc2o1 | -3 | 10 | 13 | 2 | 63* | -15
COc1ccc(C(=O)CSc2nc3c(c(=O)n(C)c(=O)n3C)n2C)cc1 | -6 | -4 | · | · | 5 | 3
O=C(NCCn1cc(SCc2ccccc2)c2ccccc21)c1ccccc1F | -3 | -9 | 64* | 1 | 17 | 66*
Cc1n[nH]c(=O)n(N=Cc2c[nH]c3ccccc23)c1=O | · | · | -20 | 2 | · | ·
O=C(COc1ccccc1F)Nc1ccccc1C(=O)NC1CC1 | -6 | · | 52* | 7 | 9 | -7
Cc1ccc(N=C2NC(=O)/C(=C\c3cccs3)S2)cc1C | -22 | 7 | 24 | -1 | 57* | -28
Cc1ccc(CNC(=O)C2CC(c3ccc(C(F)(F)F)cc3)=NO2)o1 (centres undefined) | 1 | · | 5 | 2 | 28 | 62*
COC(=O)C/C(O)=C(/N=Nc1cccc(C(F)(F)F)c1)C(=O)OC | -31 | 11 | 15 | 4 | 11 | -22
O=C(Nc1ccncc1)c1ccc2c(c1)C(=O)N(C1CCCCC1)C2=O | 43 | 1 | 45 | 32 | 45 | 51*
O=C(COC(=O)c1cc[n+]([O-])cc1)Nc1cc([N+](=O)[O-])ccc1Cl | -10 | · | -12 | 3 | 57* | -14
CC(=O)C1CCC2C3CCC4CC(=O)CCC4(C)C3C(O)CC12C (centres undefined) | · | · | -2 | 4 | · | ·
O=C(C[C@H]1C/C=C\C[C@H](Cc2ccc(F)cc2)C(=O)O[C@@H](c2ccccc2)CNC1=O)N[C@H](CO)Cc1ccccc1 | -22 | · | 28 | 55* | -24 | -18
CCOC(=O)CSc1nnc(CNc2ccc(Cl)cc2)n1Cc1ccccc1 | -13 | -10 | 8 | 2 | 43 | 0
O=[N+]([O-])c1ccc2ncnc(N3CCN(Cc4ccc5c(c4)OCO5)CC3)c2c1 | -20 | 1 | 3 | 2 | 56* | -4
COc1ccc(-c2csc(NC(=O)CSC(C)C(=O)Nc3cc(C)on3)n2)cc1OC (centres undefined) | -29 | · | 16 | 7 | 14 | -19
Cc1ccc(CN2CCC(n3nccc3NC(=O)C3CCOC3)CC2)cc1 (centres undefined) | -20 | -17 | -25 | 2 | 24 | -8
CC(C)(C)NC(=O)C(c1ccccn1)N(C(=O)c1csnn1)C1CCCC1 (centres undefined) | -17 | -8 | 1 | -3 | 8 | -25
COc1cccc(NC(=O)CCN2C(=O)c3ccc([N+](=O)[O-])cc3C2=O)c1 | -23 | 5 | -12 | 9 | 50* | -10
Cc1ccc(Nc2ncccc2C(=O)NCc2cccs2)c(C)c1 | -7 | 2 | 12 | 19 | 10 | -4
COc1cc(Cl)c(C)cc1NC(=O)CN(C)C1CCS(=O)(=O)C1 (centres undefined) | -19 | · | -29 | 12 | 3 | -16
Cc1csc(N/N=C/c2c(F)cccc2Cl)n1 | 26 | 13 | -10 | 0 | -1 | -9
SMILES | OX1R antag-1 | GPR7 antagonist | TAAR1 antagonist | TAAR1 ag | OX1R antag-2 | CHO parental Ca
CCc1cccc(C)c1N=Cc1c(O)c2ccccc2oc1=O | -4 | 7 | 2 | 0 | 54* | -1
COc1ccc(NC(=O)CSc2nnc(-c3cccc(O)c3)o2)cc1 | -11 | 7 | -12 | 40* | 9 | 15
NC(=O)COC(=O)c1ccc(Oc2ccccc2)cc1 | -10 | -4 | 9 | 2 | 13 | -8
CN(CCO)c1cc(Sc2nc3ccccc3s2)c2nonc2c1[N+](=O)[O-] | 70* | -11 | 39 | 18 | 67* | 88*
CCn1cc(C(=O)NC2CCCc3c2cnn3-c2cccc(C)c2C)cn1 (centres undefined) | 16 | 20 | 2 | 6 | 54 | 54*
CCCCCCOc1ccc(/C(C)=N/NC2=NCCN2)cc1[N+](=O)[O-] | -6 | 1 | 0 | 38* | 5 | -2
CCn1c(N2CCN(S(=O)(=O)c3ccccc3C(F)(F)F)CC2)nc2ccccc21 | -12 | -14 | 42 | 24 | 17 | -2
O=C(O)CCSc1nnc(SCC(=O)NCC(F)(F)F)s1 | -2 | -2 | -1 | 0 | -1 | -8
Cc1ccc(Nc2nc(N)nc(CN3CCCCCC3)n2)c(C)c1 | -20 | 20* | 2 | 6 | 4 | -16
Cc1ccc(-c2ocnc2C(=O)Nc2ccccc2NC(=O)c2ccccn2)cc1 | -29 | -4 | 25 | -1 | 20 | -22
O=[N+]([O-])c1ccc(Sc2ccccn2)nc1 | 0 | -3 | -33 | 0 | 73* | 2
CC(C)C[C@@H](CN)NC(=O)c1nc[nH]c1C(=O)N[C@@H](CC(C)C)C(=O)CNC[C@H](C)NC(=O)c1nc[nH]c1C(=O)N[C@@H](CC(=O)O)C(=O)O | · | · | 7 | 2 | · | ·
CC(=O)N(C1=C(N)C(=O)c2ccccc2C1=O)c1ccccc1 | -12 | 9 | -24 | 0 | 46* | -3
Cc1cc(C)cc(OCC(=O)N2N=C(C(F)(F)F)CC2(O)C(C)(C)C)c1 (centres undefined) | 8 | -12 | 19 | 12 | 8 | 40*
COCC(=O)N1CCC(Oc2ccc(C(=O)NC(C)c3nccs3)cc2)CC1 (centres undefined) | -1 | -6 | -22 | 1 | 35 | 0
COc1cc(OC)cc(-c2cc(N)n(S(=O)(=O)c3cccc4nsnc34)n2)c1 | 16 | 9 | -5 | 4 | 49* | 4
COc1ccc(S(=O)(=O)N2CCOCC2)cc1NC(=O)CN1C(=O)NC2(CCC(C)CC2)C1=O (centres undefined) | · | · | -12 | 3 | · | ·
CNC[C@@H]1OCc2cnnn2CCCC(=O)N([C@@H](C)CO)C[C@H]1C | · | · | -16 | 5 | · | ·
COc1ccccc1CNC(=O)Nc1nc(C(N)Cc2ccc(Cl)cc2)cs1 (centres undefined) | · | · | 51* | 45* | · | ·

Screens as filed in PubChem.
